Assay results gathered from unrelated publications.
Target: Tyrosine-protein kinase Fer (FER, Homo sapiens, UniProt P16591)

C[C@@]1(Cc2ccc(C#N)cc2)C(=O)N(c2cc(Cl)cc(Cl)c2)c2ncc(C(=O)NC3(c4nc(C5CCC5)no4)CC3)n21 — remaining binding (cell-free assay, competition with immobilised ligand; 1 µM): 100%
O=C(Nc1c[nH]nc1C(=O)NC1CCNCC1)c1cc(F)cc(F)c1 — remaining binding (binding, competition with immobilised ligand; 1 µM): 100%
C=CC(=O)N1CCC(C(=O)NCC(=O)N2CCN(c3nc(-c4cnc(N)nc4C(F)F)nc(N4CCOCC4)n3)CC2)CC1 — remaining binding (binding, competition with immobilised ligand; 1 µM): 87%
COc1cnc(Nc2cccc(S(N)(=O)=O)c2)nc1N1CCN(c2ccccc2)CC1 — remaining binding (binding, competition with immobilised ligand; 1 µM): 100%
O=C(c1ccc(Nc2ncc(Cl)c(-c3ccc(Cl)s3)n2)cc1)N1CCC(N2CCCC2)CC1 — remaining binding (binding, competition with immobilised ligand; 1 µM): 81%
CO[C@H]1CC[C@H](CNc2ccc(S(=O)(=O)NC(=O)c3ccc(N4CCN(CC5=C(c6ccc(Cl)cc6)CC(C)(C)CC5)CC4)cc3Oc3cnc4[nH]ccc4c3)cc2[N+](=O)[O-])CC1 — remaining binding (cell-free assay, competition with immobilised ligand; 1 µM): 67%
c1cncc(-c2cccc(Nc3nccc(NC4CCCCC4)n3)c2)c1 — remaining binding (binding, competition with immobilised ligand; 10 µM): 83%
CS(=O)(=O)c1cc(C2(NC(=O)c3cncc4c3cnn4-c3ccc(F)cc3)CC2)ccn1 — remaining binding (cell-free assay, competition with immobilised ligand; 1 µM): 100%
C[C@@H](c1ccc(-n2cnc3c(N)ncnc32)cc1)N1CCc2nn(C)c(Cc3ccccc3)c2C1=O — remaining binding (binding, competition with immobilised ligand; 0.1 µM): 100%
N[C@H]1CCN(c2nccc(-c3cnn4ncccc34)n2)C1 — remaining binding (binding; 1 µM): 97%
Cc1c(C(=O)O)cc(-c2ccc(C3CCNCC3)cc2)c2ccc(-c3ccc(C(F)(F)F)cc3)cc12 — remaining binding (binding, competition with immobilised ligand; 1 µM): 100%
CN(C)c1nccc(-c2cnn3ncccc23)n1 — remaining binding (binding; 1 µM): 97%
COc1ccc2cc(OCC3(C(=O)O)CN(C(=O)c4ccc(F)cc4)C3)ccc2c1 — remaining binding (cell-free assay, competition with immobilised ligand; 1 µM): 74%
CN(C)c1ncc(F)c(-c2cnn3ncccc23)n1 — remaining binding (binding; 1 µM): 82%
CCC(=O)N[C@H]1CC[C@@H](C(=O)N(C)c2ccc(-c3nc4ccccc4o3)cc2)C1 — remaining binding (cell-free assay, competition with immobilised ligand; 1 µM): 90%
F[C@@H]1CCN(c2nccc(-c3cnn4ncccc34)n2)C1 — remaining binding (binding; 1 µM): 81%
O=C(NCCCN1CCOCC1)c1ccc(Nc2ncc(Cl)c(-c3ccc(Cl)s3)n2)cc1 — remaining binding (binding, competition with immobilised ligand; 1 µM): 86%
C[C@H]1CCN(c2nccc(-c3cnn4ncccc34)n2)C1 — remaining binding (binding; 1 µM): 93%
COc1ncc2cc3ccccc3nc2c1C#N — remaining binding (cell-free assay, competition with immobilised ligand; 5 µM): 100%
Cc1cnc(Nc2ccc(C(=O)N3CCC(N4CCCC4)CC3)cc2)nc1-c1cc2ccccc2s1 — remaining binding (binding, competition with immobilised ligand; 1 µM): 84%
CN(CCCC(F)(F)F)c1nccc(-c2cnn3ncccc23)n1 — remaining binding (binding; 1 µM): 65%
